Here are results for one compound from ChEMBL document CHEMBL1128459, “Characterization of potent and selective antagonists at postsynaptic 5-HT1A receptors in a series of N4-substituted arylpiperazines” (J Med Chem, 1995).

For assay [1], the species on record is Rattus norvegicus. Put plainly: Maximum antagonist effect (% effect) expressed relative to 8-hydroxy-DPAT (100%). The class given is functional. A digest of the protocol:
(§1)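 In the rat rectal-temperature model (sc dosing, 8-OH-DPAT 0.16 mg/kg sc for antagonism), the maximal percentage of induced hypothermia (agonist) and of block of 8-OH-DPAT hypothermia (antagonist) was recorded. Each value is given with the dose at which it was reached.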

Assay [2] in a line: Ratio of MED (agonist) to that of MED (antagonist) values. The class given is functional. In a few lines:
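The MED for inducing hypothermia alone was divided by the MED for blocking 8-OH-DPAT (0.16 mg/kg sc) hypothermia. Both MEDs came from sc dosing in male Wistar rats and were tested against vehicle by ANOVA with Dunnett's test, P < 0.05.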

For assay [3], the species on record is Rattus norvegicus. Put plainly: Maximum agonist effect (% effect) expressed relative to 8-hydroxy-DPAT (100%). It counts as functional. A digest of the protocol: as §1
For assay [4], the target named is 5-hydroxytryptamine receptor 1B (Rattus norvegicus, UniProt P28564). Put plainly: Binding affinity at 5-hydroxytryptamine 1B receptor. A digest of the protocol: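 Rat frontal cortex membranes (1/40 wt/vol) were homogenized in 50 mM Tris pH 7.7 with pargyline, 4 mM CaCl2 and 0.1% ascorbic acid, then preincubated for 30 min at 37 °C. Labelled with 2.0 nM [3H]-5-HT, with 100 nM 8-OH-DPAT and 100 nM mesulergine masking 5-HT1A/5-HT2A sites; 5-CT defined nonspecific binding.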

For assay [5], the system named is Rattus norvegicus. Put plainly: Compound after subcutaneous administration was evaluated for antagonist activity against hypothermia induced by 8-hydroxy -DPAT in rat. It counts as functional. The conditions noted are these: sc, read-out: ID50 (the source's name). In a few lines:
(§2)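 Male Wistar rats (200-220 g) had rectal temperature taken, then received the test drug sc in distilled water (1.0 mL/kg). After 30 min they got 8-OH-DPAT 0.16 mg/kg sc, and temperature was remeasured 30 min later. Change from basal was scored.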

Assay [6] concerns the target T1, 5-hydroxytryptamine receptor 1A (Rattus norvegicus, UniProt P19327).
T1 sequence (P19327 whole entry): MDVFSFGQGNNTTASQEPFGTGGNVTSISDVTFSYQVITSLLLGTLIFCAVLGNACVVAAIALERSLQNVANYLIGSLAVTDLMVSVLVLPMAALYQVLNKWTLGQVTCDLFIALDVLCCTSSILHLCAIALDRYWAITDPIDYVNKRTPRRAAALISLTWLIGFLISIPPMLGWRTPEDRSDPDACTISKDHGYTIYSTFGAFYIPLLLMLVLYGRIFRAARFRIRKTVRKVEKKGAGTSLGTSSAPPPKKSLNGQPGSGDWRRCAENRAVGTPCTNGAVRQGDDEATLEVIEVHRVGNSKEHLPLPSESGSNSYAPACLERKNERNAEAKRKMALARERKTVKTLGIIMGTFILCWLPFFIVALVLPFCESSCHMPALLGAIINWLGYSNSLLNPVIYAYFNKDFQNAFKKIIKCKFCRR
Nature of the assay: Binding affinity at 5-hydroxytryptamine 1A receptor. A digest of the protocol: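 Rat hippocampal membranes (1/100 wt/vol) in 50 mM Tris pH 7.7 with 4 mM CaCl2, 0.1% ascorbic acid and pargyline. Membranes were spun at 25000g, preincubated 30 min at 37 °C and respun, then incubated with 0.4 nM [3H]-8-OH-DPAT for 30 min at 25 °C. 5-HT defined nonspecific binding, and samples were filtered on PEI-soaked GF/B. IC50 came from regression; pKi = −log[IC50/(1+[L]/Kd)].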

The test system of assay [7] is Rattus norvegicus. Nature of the assay: Minimum effective agonist dose administered subcutaneously. The class given is functional. The conditions noted are these: sc, read-out: MED. In a few lines:
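Male Wistar rats (200-220 g) were given the test drug alone sc in water (1.0 mL/kg), with vehicle reinjected at 30 min. Rectal temperature change from basal was measured 60 min after the first injection. MED for hypothermia was set against vehicle by ANOVA with Dunnett's test, P < 0.05.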

For assay [8], the system named is Rattus norvegicus. Put plainly: Minimum effective antagonist dose administered subcutaneously. It counts as functional. As to conditions: sc, read-out: MED. A digest of the protocol: as §2
In assay [9] the target is D(2) dopamine receptor (Rattus norvegicus) (UniProt P61169). Put plainly: Inhibitory activity against methyl-phenidate-induced gnawing at dopamine D2 receptor in rat. A digest of the protocol: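 Male Wistar rats (200-220 g) received the test drug sc in water (1.0 mL/kg), then methylphenidate 40.0 mg/kg ip 30 min later. Observation began 30 min after that. Gnawing bouts were counted in 10 s per minute (maximum 10) by a blinded observer.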
Chain of D(2) dopamine receptor (Rattus norvegicus) (P61169 whole entry): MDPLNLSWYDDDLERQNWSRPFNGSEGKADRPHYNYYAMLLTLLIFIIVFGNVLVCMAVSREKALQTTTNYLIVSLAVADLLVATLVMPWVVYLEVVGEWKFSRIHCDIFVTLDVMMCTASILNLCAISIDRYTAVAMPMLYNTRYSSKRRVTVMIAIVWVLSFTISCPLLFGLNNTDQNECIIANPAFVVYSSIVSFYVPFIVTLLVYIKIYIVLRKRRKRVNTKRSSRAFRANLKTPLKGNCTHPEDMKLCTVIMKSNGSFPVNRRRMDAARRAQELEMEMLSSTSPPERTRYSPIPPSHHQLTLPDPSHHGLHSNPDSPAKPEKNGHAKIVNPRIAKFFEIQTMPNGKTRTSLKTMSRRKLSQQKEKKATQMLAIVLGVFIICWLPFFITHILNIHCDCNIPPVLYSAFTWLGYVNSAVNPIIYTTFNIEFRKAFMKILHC

Chain of 5-hydroxytryptamine receptor 1B (P28564 whole entry): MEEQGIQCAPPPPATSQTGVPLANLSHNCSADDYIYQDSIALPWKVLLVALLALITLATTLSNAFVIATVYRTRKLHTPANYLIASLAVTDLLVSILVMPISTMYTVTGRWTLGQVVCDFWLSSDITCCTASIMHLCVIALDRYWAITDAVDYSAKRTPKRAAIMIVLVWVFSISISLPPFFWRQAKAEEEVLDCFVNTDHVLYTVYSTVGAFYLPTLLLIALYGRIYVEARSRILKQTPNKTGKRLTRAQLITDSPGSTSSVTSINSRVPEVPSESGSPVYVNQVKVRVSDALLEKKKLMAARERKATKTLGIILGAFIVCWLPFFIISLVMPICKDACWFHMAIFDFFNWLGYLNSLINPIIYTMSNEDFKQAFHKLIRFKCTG

Consider `Clc1cccc2c1CC2CN1CCN(c2cccc3c2OCCO3)CC1` (centres undefined), for which the figures for the Max effect in the assay listed under Rattus norvegicus [1] and in the assay filed under Rattus norvegicus [3] were 100% and 0%, respectively. For the same compound, in [2], the Ratio was 63.5. In addition, the Ki in [4] is 550 nM; in [6], 3.98 nM. Moreover, in the assay on Rattus norvegicus [5], the ED50 turned out to be 0.8 mg/kg. In addition, the minimal effective dose in the assay with Rattus norvegicus [7] was 40 mg/kg; in the assay with Rattus norvegicus [8], 0.63 mg/kg. Further, in assay [9], the ID50 was > 40 mg/kg.
